DNA FID counter: displaces DNA intercalator in HCV helicase counter-screen | DNA fluorescent intercalator displacement, fluorescence | inhibition, % at 7.9 µM | hit rate 0.17% among 290,000; in the data active means inhibition above about 37%;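 further: higher means more ethidium bromide displaced from hairpin DNA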
EBNA-1 inh: blocks EBNA-1 binding to DNA | inhibition, % at 14.8 µM | hit rate 0.34% among 300,000 | EBNA-1 DNA binding, fluorescence polarization; in the data active means inhibition above about 28%
NS3 helicase inh: blocks Hepatitis C virus NS3 helicase unwinding | NS3 helicase DNA unwinding, Cy5 molecular beacon fluorescence | inhibition, % at 10.9 µM | hit rate 0.56% among 290,000;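 active means inhibition above the mean of all tested compounds plus 3 SD, set per campaign, cut at about 35% in these data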
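Control set: DMSO versus 110 µM thioflavine S; Material: NS3 helicase fragment of HCV; Measured by: Cy5 fluorescence at 0 and 60 min, beacon hairpin quenching; Read-out basis: percent inhibition from t60/t0 fluorescence ratio; Times: reaction time 60 min, 25 °C; Repeats: single replicate; Compound dosing: single dose, 10.9 µM nominal final, DMSO 0.8% final.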
GPR7 antag: human neuropeptides B/W receptor 1 antagonism. P48145. GPR7-expressing cells, fluorescence antagonist assay. inhibition, % at 4.4 µM. hit rate 1.1% among 290,000; in the data active means inhibition above about 16%, passing the limit was not always enough;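 further: cells stimulated with the agonist NPW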
Target sequence (P48145 whole entry, looked up): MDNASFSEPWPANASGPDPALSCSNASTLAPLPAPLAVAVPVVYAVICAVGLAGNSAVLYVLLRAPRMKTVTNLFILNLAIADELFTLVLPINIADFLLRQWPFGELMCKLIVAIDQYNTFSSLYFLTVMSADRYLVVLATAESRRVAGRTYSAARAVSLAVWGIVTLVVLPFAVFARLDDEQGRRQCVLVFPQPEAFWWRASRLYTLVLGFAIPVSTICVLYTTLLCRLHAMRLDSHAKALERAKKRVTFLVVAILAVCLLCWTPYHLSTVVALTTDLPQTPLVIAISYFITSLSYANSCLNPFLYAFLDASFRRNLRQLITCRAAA
ZTA DNA inh: blocks Epstein-Barr virus ZTA, an EBNA-1 counter-screen. ZTA-DNA binding, fluorescence polarization. inhibition, % at 11 µM. hit rate 0.15% among 320,000; in the data active means inhibition above about 33%
Target sequence (P03206 whole entry, looked up): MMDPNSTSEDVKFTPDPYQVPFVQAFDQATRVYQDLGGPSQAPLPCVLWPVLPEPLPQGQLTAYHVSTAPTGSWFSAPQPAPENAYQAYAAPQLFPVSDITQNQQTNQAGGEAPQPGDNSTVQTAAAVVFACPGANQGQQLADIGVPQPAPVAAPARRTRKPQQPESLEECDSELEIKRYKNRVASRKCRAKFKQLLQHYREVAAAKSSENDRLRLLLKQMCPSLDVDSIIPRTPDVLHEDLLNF
GPR7 antag cf: human GPR7 antagonism, confirmation assay | shares compounds with GPR7 antag | GPR7-expressing cells, calcium fluorescence antagonist mode | inhibition, % at 4.4 µM | hit rate 52% among 2,400 | AID 1952; in the data active means inhibition above about 24%;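 further: stimulated with the GPR7 agonist NPW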
MCHR1 antagonist: MCHR1 (human) antagonism in GPR7 counter-screen; hit rate 62% among 2,400; MCHR1-expressing cells, fluorescence antagonist assay; shares compounds with GPR7 antag; inhibition, % at 4.4 µM; AID 2148; in the data active means inhibition above about 22%
Of the large screens only hits and unclear results are named; the others gave an inactive call (follow-up assays come after a bar, where shown). Rows were chosen to be rich in hits. Some 2% of all compounds tested hit in one or more screens of this group.

COc1ccc(NS(=O)(=O)c2cccc(C(=O)Nc3cccc(C(=O)O)c3)c2)cc1	none
O=C(NCc1ccc(F)cc1)C1CCCN(S(=O)(=O)c2ccc(-n3cnnn3)cc2)C1 (stereo unspecified)	none
c1ccc(CNc2nc(N3CCN(Cc4ccccc4)CC3)nc3ccccc23)cc1	none
COc1ccc(Cl)c(N2CCN(CCCNC(=O)Nc3ccc(C)cc3)CC2)c1	GPR7 antag 31 | GPR7 antag cf inactive | MCHR1 antagonist 42
CN(C)CCNc1nc2sc3c(c2c(=O)n1CCc1ccccc1)CCCCC3	GPR7 antag 26 | GPR7 antag cf 43 | MCHR1 antagonist 57
CN(CCOc1ccccc1)C(=O)CNC(=O)c1ccc(C(C)(C)C)cc1	none (no result: DNA FID counter, EBNA-1 inh, NS3 helicase inh, GPR7 antag)
Nc1ccccc1C#CC(=O)c1ccccc1	GPR7 antag 37 | GPR7 antag cf 71 | MCHR1 antagonist 36
Cc1ccc(C(=O)CCC(=O)NNC(=O)c2ccccc2O)cc1	none (no result: DNA FID counter, EBNA-1 inh, NS3 helicase inh, GPR7 antag)
O=C(COc1ccccc1Br)Nc1ccc(S(=O)(=O)N2CCCC2)cc1	none (no result: DNA FID counter, EBNA-1 inh, NS3 helicase inh, GPR7 antag)
COC(=O)CSc1nnc(-c2ccc(S(=O)(=O)NCc3cccs3)cc2)o1	GPR7 antag 22 | GPR7 antag cf 58 | MCHR1 antagonist 38
CC(C)(C)OC(=O)COc1cc(F)ccc1[N+](=O)[O-]	none (no result: DNA FID counter, NS3 helicase inh, GPR7 antag)
Fc1ccc(Cn2nnnc2C(c2ccc(Cl)cc2)N2CCSCC2)cc1 (stereo unspecified)	GPR7 antag 34 | GPR7 antag cf 40 | MCHR1 antagonist 27
COc1ccc(OC(C)C(=O)Nc2ccc([N+](=O)[O-])cc2)cc1 (stereo unspecified)	none
COc1ccc(-n2c(=S)[nH]c3cc(C(=O)Nc4ccccc4OC)ccc3c2=O)c(OC)c1	GPR7 antag 31 | GPR7 antag cf 24 | MCHR1 antagonist 46
CCSCCOC(=O)C1=C(C)N(C)C(=O)NC1c1cc(OC)ccc1OC (stereo unspecified)	GPR7 antag 23 | GPR7 antag cf inactive | MCHR1 antagonist inactive
O=S(=O)(Cc1ccccc1)Oc1ccccc1	none
O/N=C/c1ccccc1OCc1ccc(Cl)cc1	GPR7 antag 27 | GPR7 antag cf inactive | MCHR1 antagonist inactive
O=C(COc1ccccc1)N(Cc1ccco1)c1ccc(O)cc1	none
CCc1ccc(NS(=O)(=O)c2ccc3oc(=O)ccc3c2)cc1	none
CCOc1cc(/C=C2\NC(=O)NC2=O)cc([N+](=O)[O-])c1O	none
CCn1c2c(c(=N)c3c1CCC3)CCCC2	none
N/C(=N\OC(=O)COc1ccc(Cl)cc1Br)c1cccnc1	GPR7 antag 24 | GPR7 antag cf inactive | MCHR1 antagonist inactive
CN(C)CCCN(C(=O)/C=C/c1cccs1)c1nc2ccc(F)cc2s1	GPR7 antag 29 | GPR7 antag cf 45 | MCHR1 antagonist 28
O=C(c1ccco1)N1CCN(S(=O)(=O)c2ccc(S(=O)(=O)NC3CCCCC3)cc2)CC1	none (no result: GPR7 antag) | MCHR1 antagonist inactive
CCOC(=O)C1CCN(C(=O)C2CCN(S(=O)(=O)c3cccc4nsnc34)CC2)CC1	none
Cc1cccc(N2CCN(C(=O)COc3ccc4ccc(=O)oc4c3)CC2)c1C	GPR7 antag 37 | GPR7 antag cf 45 | MCHR1 antagonist 42
CCOC(=O)CSc1nnc(-c2ccc(S(=O)(=O)NCc3cccs3)cc2)o1	GPR7 antag 40 | GPR7 antag cf 38 | MCHR1 antagonist inactive
CCOc1ccccc1N1CCN(c2ncnc3scc(-c4ccc(OC)cc4)c23)CC1	GPR7 antag 54.3 | GPR7 antag cf inactive | MCHR1 antagonist 54.1
COc1ccc(C[C@H]2CN3C(=NC[C@@H]3Cc3ccccc3)N2CCNC(=O)CCC2CCCCC2)cc1	GPR7 antag 37 | GPR7 antag cf 52 | MCHR1 antagonist 39
Cc1c(C(=O)OCc2ccccc2)nnn1-c1nonc1N	GPR7 antag 21 | GPR7 antag cf inactive | MCHR1 antagonist inactive
COc1ccc(Nc2sc(C(=O)c3ccc(Cl)cc3)c(N)c2C(=O)Nc2ccccc2OC)cc1	GPR7 antag 71.2 | GPR7 antag cf 92.9 | MCHR1 antagonist 99.7
Cc1cc(C=O)c(C)n1-c1ccc(Oc2ccc([N+](=O)[O-])cn2)cc1	GPR7 antag 27 | GPR7 antag cf 36 | MCHR1 antagonist 53
C=CCN1CC(c2nc3ccccc3n2CCOc2ccccc2)CC1=O (stereo unspecified)	GPR7 antag 33 | GPR7 antag cf inactive | MCHR1 antagonist inactive
CCOC(=O)N1CCN(C(=S)NC(C)(C)C)CC1	GPR7 antag 21.2 | GPR7 antag cf inactive | MCHR1 antagonist inactive
O=C(O)c1cccc(-c2noc(-c3cccc(Cl)c3)n2)c1	none (no result: DNA FID counter, EBNA-1 inh, NS3 helicase inh, GPR7 antag)
Oc1ccc(Br)cc1/C=N/n1c(-c2ccccc2)n[nH]c1=S	none
CC(Oc1ccc(Cl)cc1)C(=O)Nc1ccc(S(=O)(=O)N2CCOCC2)cc1 (stereo unspecified)	GPR7 antag 55.6 | GPR7 antag cf 53.5 | MCHR1 antagonist 61.0
Cc1cc(C)n(C(C)CNS(=O)(=O)c2ccccc2)n1 (stereo unspecified)	none
CCc1cccc2c(C(=O)C(NCCCOC)c3ccccc3)c[nH]c12 (stereo unspecified)	GPR7 antag 35 | GPR7 antag cf 43 | MCHR1 antagonist 30
CCCOc1ccc(C(=O)NNC(=S)NC(C)=O)cc1	none
Cc1ccc(N2C(=O)C3C4C=CC(CNC(=S)Nc5ccc(Cl)cc5)(O4)C3C2=O)cc1 (stereo unspecified)	GPR7 antag 21 | GPR7 antag cf 29 | MCHR1 antagonist inactive
Cc1c(N)cccc1-n1cnnn1	GPR7 antag 24 | GPR7 antag cf inactive | MCHR1 antagonist inactive
CCC(=O)Nc1cccc(C2=NN(c3ccccc3)C(c3ccc(OC)cc3)C2)c1 (stereo unspecified)	none
COc1ccc(C)c2sc(N(CCN(C)C)C(=O)/C=C/c3cccs3)nc12	GPR7 antag 29 | GPR7 antag cf 38 | MCHR1 antagonist 38
Cc1nn(C)cc1/C=N\NC(=O)Cc1ccc([N+](=O)[O-])cc1	GPR7 antag 24 | GPR7 antag cf inactive | MCHR1 antagonist inactive
CC(=O)Oc1ccc(/C=C(\NC(=O)c2ccco2)C(=O)NCc2ccco2)cc1	none
COC(=O)CCN(c1ccccc1)S(=O)(=O)c1cc(-c2cc(C)no2)ccc1OC	none
CCCCCCc1nc(C(N)=O)c2[nH]c(=O)n(-c3ccccc3F)c2n1	none
CCOCCn1cnc2sc(C(=O)NCCCN3CCOCC3)c(C)c2c1=O	none
CC(C(=O)Nc1c2c(cc3c1CCC3)CCC2)N1CCCC1 (stereo unspecified)	GPR7 antag 32 | GPR7 antag cf inactive | MCHR1 antagonist 28
Cc1ccc(NS(=O)(=O)c2ccc3c(c2)CC(=O)N3)cc1F	none (no result: DNA FID counter, EBNA-1 inh, NS3 helicase inh, GPR7 antag)
Cc1ccc(-n2ncc(Cl)c2C(=O)NCc2ccccc2)cc1	none
COc1ccc(C(=O)c2sc(Nc3cccc(OC)c3)c(C(=O)Nc3cccc(C)c3C)c2N)cc1	GPR7 antag 79.2 | GPR7 antag cf inactive | MCHR1 antagonist 77.0

Assay outcomes from PubChem.
